“Also recorded” adds a separate entry of the source.
Assays:
[1] = test system: GC signaling; test: Pilot chemical screen of FDA approved drug library, GRE:Luc larvae; type: in vivo, zebrafish; details: 48 h; for primary screen hit (activation of GC signaling): larvae, 4 μg/mL in 0.3% DMSO, robust z-score cutoff 1.49; for retest for activation of GC signaling: GRE:Luc larvae, at least 2 concentrations
Procedure, shortened: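 Single 5 dpf GRE:Luc larvae in luciferin-E3 were exposed to library compounds at a final 4 μg/mL in 0.3% DMSO (prediluted to 40 μg/mL in 3% DMSO), with 5–11 replicates per compound. Each plate held 8 DEX (10 μM) and 8 DMSO controls; reading lasted 48 h. Hits were called from log-transformed AUCs, robust z-scored, above a cutoff of 1.49 chosen by ROC/Youden index. Retests used a second supplier and ≥2 concentrations.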

[2] = test system: GC signaling; test: GRIZLY assay: bioluminescence of single GRE:Luc transgenic zebrafish larvae; type: in vivo; details: for inhibition of dexamethasone-induced relative reporter activity: in presence of 5 μM dexamethasone; for relative reporter (luciferase) activity in response to treatment: 5 dpf, compound added to the water
Procedure, shortened: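 Single 4 dpf transgenic larvae were placed one per well in E3 medium with 0.5 mM luciferin and dosed via the water at 5 dpf. The antagonist was given with 5 μM DEX; organotins with 5 μM DEX for 24 h; salt stress was 250 mM NaCl. Plates were sealed and read at 28 °C. Larval n was 48 for dose–response and 22 for salt. Tests were non-parametric, with EC50/IC50 from non-linear regression.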

[3] = test system: GC signaling; test: AB.9 GRE:Luc cell reporter bioluminescence assay; type: cell-based, zebrafish; details: AB.9 GRE:Luc cells; for inhibition of dexamethasone-induced relative reporter activity: co-treated with 10 nM DEX (Figure 2 legend: 5 nM)
Procedure, shortened: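 AB.9 GRE:Luc cells were seeded at 35,000 cells/well one day ahead and held at 28 °C. Medium was then swapped for phenol-red-free L-15 with 0.5 mM luciferin before compound addition. Organotin runs used DEX in 17% (v/v) charcoal-treated FCS with TBT or DBT at 30–500 nM. Plates were sealed and read for 24 h at 28 °C. Analysis used one-way ANOVA with Dunnett's posttest; IC50 came from non-linear regression.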

[4] = test system: GC signaling; test: Pilot chemical screen of FDA approved drug library, AB.9 GRE:Luc cells; type: cell-based, zebrafish; details: 48 h; for primary screen hit (activation of GC signaling): 4 μg/mL in 0.3% DMSO, robust z-score cutoff 12.3; for retest for activation of GC signaling: at least 2 concentrations
Procedure, shortened: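 GRE:Luc AB.9 cells in luciferin-L-15 received library compounds prediluted to 40 μg/mL in 3% DMSO, giving a final 4 μg/mL in 0.3% DMSO. There were 3 replica plates, each with 8 DEX (10 μM) and 8 DMSO controls, read for 48 h. Log-transformed trapezoidal AUCs were robust z-scored, with a cutoff of 12.3 set by ROC/Youden index. Retests used a second supplier, the same setup and ≥2 concentrations.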

[5] = test system: Luciferase expression; test: Whole mount immunohistochemistry with anti-luciferase antibody in GRE:Luc larvae; type: in vivo, zebrafish; details: 5 dpf larvae, 40 μM, 8 h
[6] = test system: endogenous cortisol levels; test: Cortisol-ELISA of larval extracts; type: in vivo, zebrafish; details: after 20 min
Procedure, shortened: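 Osmotic stress was induced in 5 dpf larvae with 250 mM NaCl, and endogenous cortisol was followed over time after exposure (n = 5).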

CC(=O)S[C@@H]1CC2=CC(=O)CC[C@]2(C)[C@H]2CC[C@@]3(C)[C@@H](CC[C@@]34CCC(=O)O4)[C@H]12 [spironolactone]
primary screen hit (activation of GC signaling) [1]: scored as primary screen hits

CCC[CH2][Sn]([Cl])([Cl])[CH2]CCC [DBT, dibutyltin dichloride]
inhibition of dexamethasone-induced relative reporter activity ([2]; GRE:Luc larvae): did not show statistically significant attenuation of GC signaling | inhibition of dexamethasone-induced relative reporter activity [3]: significantly reduced by treatment with 250 and 500 nM DBT; also recorded: statistically significant inhibition of bioluminescence at higher concentrations

NCCC(O)(P(=O)(O)O)P(=O)(O)O [pamidronic acid]
primary screen hit (activation of GC signaling) [4]: false positive hits | retest for activation of GC signaling [4]: could not be confirmed during the rescreen

C[C@]12C[C@H](O)[C@H]3[C@@H](CCC4=CC(=O)CC[C@@]43C)[C@@H]1CC[C@@H]2C(=O)CO [corticosterone]
retest for activation of GC signaling [1]: unable to do so at all concentrations tested | primary screen hit (activation of GC signaling) [1]: not retained in the primary screen | retest for activation of GC signaling [4]: able to activate the GC signaling pathway

CCC[CH2][Sn]([CH2]CCC)[CH2]CCC [TBT, tributyltin]
lowest concentration inhibiting GC signaling in GRE:Luc larvae ([2]; GRE:Luc larvae, 5 μM dexamethasone, measured for 24 h, p ≤ 0.05): 20 nM | inhibition of dexamethasone-induced relative reporter activity ([2]; GRE:Luc larvae): effective in inhibiting GC signaling | inhibition of dexamethasone-induced relative reporter activity [3]: indistinguishable from cells treated with DEX alone

Nc1c2c(nc3ccccc13)CCCC2O (stereo not drawn) [hydroxytacrine]
primary screen hit (activation of GC signaling) [4]: false positive hits | retest for activation of GC signaling [4]: could not be confirmed during the rescreen

C[C@H]1C[C@H]2[C@@H]3CCC4=CC(=O)C=C[C@]4(C)[C@@]3(F)[C@@H](O)C[C@]2(C)[C@@]1(O)C(=O)CO [betamethasone]
fluorescence intensity of luciferase immunohistochemistry [5]: significant (p = 0.0115, n = 10) increase

C[C@]12CCC(=O)C=C1CC[C@@H]1[C@@H]2[C@@H](O)C[C@]2(C=O)[C@@H](C(=O)CO)CC[C@@H]12 [aldosterone]
relative reporter (luciferase) activity in response to treatment ([2]; GRE:Luc larvae): did not respond | relative reporter activity in response to treatment [3]: did not respond

CC#C[C@]1(O)CC[C@H]2[C@@H]3CCC4=CC(=O)CCC4=C3[C@@H](c3ccc(N(C)C)cc3)C[C@@]21C [mifepristone]
inhibition of dexamethasone-induced relative reporter activity ([2]; GRE:Luc larvae): blocked the response of the reporter to DEX treatment | inhibition of dexamethasone-induced relative reporter activity [3]: blocked the response of the reporter to DEX treatment

C[C@]12CCC(=O)C=C1CC[C@@H]1[C@@H]2[C@@H](O)C[C@@]2(C)[C@H]1CC[C@]2(O)C(=O)CO [cortisol, hydrocortisone]
relative reporter (luciferase) activity in response to treatment ([2]; GRE:Luc larvae): responded in a dose-dependent manner

C[C@]12C=CC(=O)C=C1CC[C@@H]1[C@@H]2C(=O)C[C@@]2(C)[C@H]1CC[C@]2(O)C(=O)CO [prednisone]
retest for activation of GC signaling [1]: unable to do so at all concentrations tested | primary screen hit (activation of GC signaling) [1]: not retained in the primary screen | primary screen hit (activation of GC signaling) [4]: being the exception | retest for activation of GC signaling [4]: weak activation of GC signaling only at the highest concentration tested

CC(=O)[C@H]1CC[C@H]2[C@@H]3CC=C4C[C@@H](O)CC[C@]4(C)[C@H]3CC[C@]12C [pregnenolone]
retest for activation of GC signaling [1]: confirmed to activate the GC signaling pathway in vivo | primary screen hit (activation of GC signaling) [1]: scored as primary screen hits | retest for activation of GC signaling [4]: did not activate the GC pathway | cortisol levels in the larvae after treatment [6]: significantly increased cortisol levels | cortisol levels in the larvae after treatment ([6]; listed as Pregnenolone): increase in cortisol (hydrocortisone) levels

C=C1C[C@H]2[C@@H]3C=C(C)C4=CC(=O)CC[C@]4(C)[C@H]3CC[C@]2(C)[C@@]1(OC(C)=O)C(C)=O [melengestrol acetate]
retest for activation of GC signaling [1]: dose-dependently activate GC signaling | primary screen hit (activation of GC signaling) [1]: missed

C[C@@H]1C[C@H]2[C@@H]3CCC4=CC(=O)C=C[C@]4(C)[C@@]3(F)[C@@H](O)C[C@]2(C)[C@@]1(O)C(=O)CO [dexamethasone]
induction of reporter activity at 1 dpf ([2]; 20 μM DEX, 1 dpf, 9 h after start of treatment): low-level yet non-significant induction | relative reporter (luciferase) activity in response to treatment ([2]; GRE:Luc larvae): increase in relative luciferase activity | relative reporter (luciferase) activity in response to treatment ([2]; GRE:Luc larvae, listed as DEX): responded in a dose-dependent manner
